OX1R antag-1 = human HCRTR1 antagonism; CHO/OX1R cells, Fluo-8 calcium fluorescence, orexin A; inhibition, % at 5 µM; 330,000 compounds, 0.43% hits; AID 434989;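 active = inhibition above its plate's threshold, mean inhibition of all tested compounds on the plate plus 3 SD, cut at about 37% in these data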
CHO parental Ca = counter-screen: ATP calcium response change in parental CHO cells | parental CHO-K1, ATP-induced calcium, Fluo-8 fluorescence | inhibition, % at 5.6 µM | 330,000 compounds, 0.63% hits;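 active = inhibition above that plate's mean sample inhibition plus 3 SD, cut at about 26% in these data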
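test system = CHO parental line | reagent = ATP stimulus | measured by = intracellular calcium via Fluo-8 no-wash fluorescent dye | control set = ATP and no-ATP DMSO wells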
OX1R antag-2 = OX1R (human) antagonism | OX1R-expressing cells, FRET antagonist read-out | O43613 | 330,000 compounds, 1.8% hits | inhibition, % at 6.6 µM; in the data active = inhibition mostly above about 38%, no sharp cut-off; inactive = mostly below about 40%
GPR7 antag = human neuropeptides B/W receptor 1 antagonism | GPR7-expressing cells, fluorescence antagonist assay | inhibition, % at 4.4 µM | 290,000 compounds, 1.1% hits | AID 1861; in the data active = inhibition above about 16%, passing the limit was not always enough;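 note: cells stimulated with the agonist NPW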
Target sequence (P48145 whole entry, looked up): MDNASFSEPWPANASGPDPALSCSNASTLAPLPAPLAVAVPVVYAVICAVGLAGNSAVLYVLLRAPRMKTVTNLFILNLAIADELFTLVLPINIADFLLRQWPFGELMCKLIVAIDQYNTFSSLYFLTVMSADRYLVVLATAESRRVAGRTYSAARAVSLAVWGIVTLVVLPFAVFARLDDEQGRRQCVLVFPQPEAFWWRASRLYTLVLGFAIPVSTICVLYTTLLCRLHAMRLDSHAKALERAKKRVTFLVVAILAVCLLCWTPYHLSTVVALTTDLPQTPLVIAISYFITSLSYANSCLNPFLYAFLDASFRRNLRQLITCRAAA
TAAR1 agonist = agonists of human TAAR1. AID 624467. CHO RD-HGA16 TAAR1, Fluo-8 calcium fluorescence; vehicle wells 0%, saturating PEA agonist 100%. activation, % at 3 µM. 360,000 compounds, 0.99% hits;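 active = activation above the mean activation of all test compounds in the run plus 3 SD, cut at about 38% in these data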
Target sequence (Q96RJ0 whole entry, looked up): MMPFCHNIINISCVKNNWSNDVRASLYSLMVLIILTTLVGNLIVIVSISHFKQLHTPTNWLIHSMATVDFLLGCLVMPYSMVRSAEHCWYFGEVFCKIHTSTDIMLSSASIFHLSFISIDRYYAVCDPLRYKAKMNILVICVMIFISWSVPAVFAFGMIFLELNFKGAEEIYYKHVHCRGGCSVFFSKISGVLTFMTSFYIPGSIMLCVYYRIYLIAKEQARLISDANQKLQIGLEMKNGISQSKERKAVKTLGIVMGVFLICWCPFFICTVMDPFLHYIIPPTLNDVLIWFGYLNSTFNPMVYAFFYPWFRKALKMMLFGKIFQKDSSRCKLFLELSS
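test system = CHO RD-HGA16 cells carrying human TAAR1 plus Gα16 | schedule = 17-24 h seeding, 75 min 37 °C dye, 30 min RT | compound dosing = 3 µM single concentration | control set = DMSO and PEA EC100 | replicates = n 1 | signal = Fluo-8 fluorescence, 5 s baseline then 140 s kinetic read | measure = percent activation vs PEA EC100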
TAAR1 antagonist = antagonists of human TAAR1 | Q96RJ0 | 360,000 compounds, 1.5% hits | inhibition, % at 3 µM | CHO RD-HGA16 TAAR1, Fluo-8 calcium fluorescence, antagonist;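 active = inhibition above a per-plate cutoff, the mean inhibition of test compounds on that plate plus 3 SD, cut at about 49% in these data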
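System: RD-HGA16 CHO cells with stable hTAAR1 and Gα16 | Probe or stimulus: EC80 β-phenethylamine stimulus | Dosing: 3 µM, single point | Times: Dye loading 75 min at 37 °C, then 30 min room temperature | Measured by: Fluo-8 calcium-sensitive fluorescence | Read-out basis: % inhibition of agonist calcium response | Replicates: n of 1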
Large screens that a line does not name were inactive. Sampled rows, rich in hits. Any-hit rate of the full collection: about 4.6%.

COc1n[nH]c(C(=O)Nc2cc(F)ccc2C)c1[N+](=O)[O-]	none
C#CCn1c(S(=O)(=O)Cc2ccc(F)cc2)nc(-c2ccccc2)c1-c1ccccc1	OX1R antag-2 40.1
Cc1ccc(C)c(C(=O)COC(=O)c2nn(C)c(=O)c3ccccc23)c1	OX1R antag-2 33 (no result: GPR7 antag)
Cc1cc(C)c2c(N)c(C(=O)c3ccccc3Cl)sc2n1	none
N#Cc1cc(Nc2c(N)nc[nH]c2=O)c([N+](=O)[O-])cc1C#N	OX1R antag-2 48
COc1ccc2c(c1O)C(=O)c1ccccc1C2=O	none (no result: TAAR1 agonist, TAAR1 antagonist)
CCN(C(=S)Nc1ccc(C(C)=O)cc1)C1CCCCC1	none
Cc1cc(NC(=O)CCC(=O)N(Cc2ccco2)C(C(=O)NC2CCCC2)c2ccccc2C)no1 (stereo unspecified)	none
O=C(N/N=C/c1sc(N2CCOCC2)nc1-c1ccccc1)c1cccc(S(=O)(=O)N2CCCC2)c1	TAAR1 antagonist 52.1
COc1ccc(C2=NOC(Cn3nc(C(=O)NCc4ccc(C)cc4)cc3-c3ccccc3)C2)cc1 (stereo unspecified)	TAAR1 antagonist 58 (no result: GPR7 antag)
CCOC(=O)c1cc(-c2ccc(Cl)cc2)nc2c1c(C)nn2CCC#N	none
Brc1ccc(NCc2cccc3ccccc23)nc1	none
O=C(O)Cn1ncc2c1-c1ccoc1CC2	none
O=C(CN1C(=O)NC2(CCc3ccccc32)C1=O)Nc1ccccc1OC(F)F (stereo unspecified)	none (no result: GPR7 antag)
Nc1nonc1-n1nnc(C(=O)N/N=C/c2cccnc2)c1CSc1ccccc1	none
Cc1nc2ccccc2c2c1C(=O)N(c1ccc(C(=O)O)cc1)C2=O	none
O=C(NNC(=S)NC(=O)c1ccccc1[N+](=O)[O-])c1ccccc1[N+](=O)[O-]	none
C[C@H](NC(=O)c1nc[nH]c1C(=O)OCc1ccccc1)c1ccccc1	none (no result: GPR7 antag)
CCn1c(SCc2nc(-c3ccc(OC)c(OC)c3)no2)nnc1-c1cccs1	OX1R antag-2 45
CCOc1cc(/C=N/Nc2nnc(C)n2N)ccc1O	OX1R antag-2 61
O=C(Cn1nc(-c2ccccc2)oc1=O)OCC(=O)c1ccccc1	none (no result: GPR7 antag)
O=C(Cc1ccccc1)Nc1nc(-c2ccc(F)c(F)c2)cs1	TAAR1 antagonist 56.3
N=c1c(C(=O)NCC2CCCO2)cc2c(=O)n3ccccc3nc2n1Cc1cccnc1 (stereo unspecified)	OX1R antag-2 73.0
CC(OC(=O)c1ccc([N+](=O)[O-])o1)C(=O)Nc1nc(-c2ccc(F)c(F)c2)cs1 (stereo unspecified)	TAAR1 antagonist 58.6 (no result: OX1R antag-1, CHO parental Ca, OX1R antag-2, GPR7 antag)
C/C=C1\NC(=O)[C@H](C)NC(=O)[C@@H](NC(=O)[C@H](Cc2ccc(O)cc2)NC(=O)[C@@H](NC(=O)/C(C)=C/C)C(C)C)[C@@H](C)OC(=O)[C@H](CCCc2ccc(O)cc2)NC(=O)[C@@H](CCC(=O)OC)NC1=O	none (no result: OX1R antag-1, CHO parental Ca, OX1R antag-2, GPR7 antag)
COC(=O)[C@H](Cc1ccccc1)NCCCn1cnc(C(=O)Nc2ccc(C)c(C)c2)n1	none (no result: OX1R antag-1, CHO parental Ca, OX1R antag-2, GPR7 antag)
Cc1cc(C)cc(OCC(=O)N2N=C(c3cccnc3)CC2(O)C(F)(F)F)c1 (stereo unspecified)	none
CC1COCC(C)N1C1=C(Cl)C(=O)c2ccccc2C1=O (stereo unspecified)	TAAR1 agonist 41 (no result: OX1R antag-1, CHO parental Ca, OX1R antag-2, GPR7 antag)
Nc1c2c(nc3sc4c(c13)CCCC4)-c1ccccc1CC2	OX1R antag-2 72
COc1ccc(C(=O)/C=C/C(=O)N(CC(=O)NC2CCCCC2)Cc2ccccc2OC)c(O)c1	none (no result: OX1R antag-1, CHO parental Ca, OX1R antag-2)
CCCCCCCCCCCCCCCC[N+](C)(C)CCl	TAAR1 antagonist 63.3 (no result: OX1R antag-1, CHO parental Ca, OX1R antag-2, GPR7 antag)
Cc1ccc(/C=C/c2ccc(N(C)C)cc2)[n+](C)c1	OX1R antag-2 39
CN1CCN(c2ccccc2NC(=O)c2ccc([N+](=O)[O-])o2)CC1	OX1R antag-2 71.4 (no result: TAAR1 agonist, TAAR1 antagonist)
O=C(CCCNS(=O)(=O)c1cccc2nsnc12)NC1CCCCC1	OX1R antag-2 80
CCc1ccc(NC(=O)C(C)Sc2ccc(S(=O)(=O)N3CCN(C)CC3)cn2)cc1 (stereo unspecified)	none (no result: GPR7 antag)
CCCCCCCCN1C(=O)[C@H](CC(=O)NCCCCc2ccccc2)C[C@@]2(C(=O)OC)CCCCC=C12	none (no result: OX1R antag-1, CHO parental Ca, OX1R antag-2, GPR7 antag)
O=C(NCCCn1ccnc1)C(=O)NCC1OCCCN1S(=O)(=O)c1ccc(F)cc1 (stereo unspecified)	none
CC(C)n1cnc2c(NCc3ccccc3)cc(N[C@H](C)CO)cc21	OX1R antag-2 75 (no result: GPR7 antag, TAAR1 agonist, TAAR1 antagonist)
COc1ccc(-c2nn(-c3ccccc3)cc2C=O)cc1[N+](=O)[O-]	TAAR1 antagonist 48.8
COc1cc(NC(=O)c2cccc3c(-c4cnn(C)c4)coc23)cc(OC)c1OC	TAAR1 antagonist 54 (no result: OX1R antag-1, CHO parental Ca, OX1R antag-2, GPR7 antag)
O=C(Nc1ccccc1-c1nc2ccccc2o1)c1ccc2c(c1)OCCO2	none (no result: OX1R antag-1, CHO parental Ca, OX1R antag-2, TAAR1 agonist, TAAR1 antagonist)
COc1ccc(N2CCN(S(=O)(=O)c3ccc4c(c3)CCCC4)CC2)c([N+](=O)[O-])c1	OX1R antag-2 36.9
O=C(Nc1cccc2ncccc12)c1ccc([N+](=O)[O-])o1	OX1R antag-2 69.7
CC(C)(C)c1ccc(Cn2cnc(-c3ccc([N+](=O)[O-])cc3)c2)cc1	CHO parental Ca 42
Cc1ccccc1-n1sc2cc(F)ccc2c1=O	CHO parental Ca 35, TAAR1 agonist 44
O=C(N/N=C/c1ccc([N+](=O)[O-])cc1)c1cccc(N2CCCC2=O)c1	OX1R antag-2 75.5
CSc1ccc(S(=O)(=O)NCC(=O)OC2CCOC2=O)cc1[N+](=O)[O-] (stereo unspecified)	OX1R antag-2 66 (no result: GPR7 antag)
COc1ccc(N(CC(=O)NCCSCc2ccco2)S(=O)(=O)c2ccccc2)cc1	none
COc1ccc(C2=CC3=CC(=O)C(C)(O)C(=O)C3=CO2)cc1 (stereo unspecified)	none (no result: GPR7 antag, TAAR1 agonist, TAAR1 antagonist)
COc1ccc(OC)c(-c2csc(NC(=O)C3COc4ccccc4O3)n2)c1 (stereo unspecified)	none
C/C(=N/Nc1ccc(C)cc1)C1(C)N(O)C(C)(C)C(c2ccco2)=[N+]1[O-] (stereo unspecified)	none
Cc1cc(NC(=O)c2cc([N+](=O)[O-])cc([N+](=O)[O-])c2)no1	OX1R antag-2 57
O=C(N/N=C/c1ccc([N+](=O)[O-])o1)C(O)c1ccccc1 (stereo unspecified)	OX1R antag-2 36
C=CCn1c(=N)c(C(=O)NCCCOC)cc2c(=O)n3cc(C)ccc3nc21	OX1R antag-2 58
CC(C)c1ccc(NC(=O)C2CCCN2S(=O)(=O)c2ccccc2F)cc1 (stereo unspecified)	OX1R antag-2 37 (no result: GPR7 antag)
COc1ccccc1CNn1c(-c2cccc(C)c2)nc2ccccc2c1=O	OX1R antag-2 51.1
O=C(NC(=S)NNC(=O)c1ccccc1O)c1ccc([N+](=O)[O-])cc1	TAAR1 agonist 44
CC(C)c1cc(C(=O)NCc2cccnc2)no1	none (no result: TAAR1 agonist, TAAR1 antagonist)
Nc1cc(S(=O)(=O)Nc2ccc(Cl)cc2)ccc1N1CCOCC1	CHO parental Ca 36
CCOCCCNC1=C(Cl)C(=O)c2ccccc2C1=O	OX1R antag-2 71
CC1CN(C(=O)c2ccc(S(=O)(=O)Nc3cccc(C(F)(F)F)c3)cc2)CC(C)O1 (stereo unspecified)	TAAR1 agonist 59 (no result: GPR7 antag)
C=CCn1c(SCc2nc3sc(C(=O)O)c(C)c3c(=O)[nH]2)nnc1-c1ccc(F)cc1	none
CCOCCCNc1nc2c(C)cccn2c(=O)c1/C=C1\SC(=S)N(C(C)CC)C1=O (stereo unspecified)	OX1R antag-1 44.6
CCOC(=O)c1snc2c(=O)[nH]cnc12	OX1R antag-2 41.7

Screening results deposited in PubChem by The Scripps Research Institute Molecular Screening Center.
